Laboratory results from ChEMBL document CHEMBL5346886 (Eur J Med Chem, 2023).
Active and inactive are the calls of the source.

What was measured:
[1] = Stability in human plasma assessed as half-life; format: ADME, cell-free
[2] = system: Murine hepatitis virus; assay: Antiviral activity against murine hepatitis virus-A59 infected in BALB/c mouse assessed as alleviation of lymphocytes infiltration in lungs at 200 mg/kg, po administered once daily one hour post infection and measured after 3 days by H&E staining based analysis; format: functional, organism-based; conditions: time 3.0 day
Outline: (§1)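 In male BALB/c mice (3–4 weeks), MHV-A59 was given intranasally (30 μL, TCID50 = 10−7.125/100 μL). Oral dosing once daily in a Cremophor EL/PBS/DMSO vehicle began at 1 hpi and lasted four days. At 3 dpi, lungs and livers from 4 mice per group were fixed in zinc formalin and paraffin-embedded. Sections of about 4 μm were stained with H&E and examined at 200× and 400×.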

[3] = system: Murine hepatitis virus; assay: Antiviral activity against murine hepatitis virus-A59 infected in BALB/c mouse assessed as remission of hemorrhage in liver at 200 mg/kg, po administered once daily one hour post infection and measured after 3 days by H&E staining based analysis; format: functional, organism-based; conditions: time 3.0 day; outline: as §1
[4] = system: Murine hepatitis virus; assay: Antiviral activity against murine hepatitis virus-A59 infected in BALB/c mouse model of acute liver injury assessed as reduction in plasma ALT level at 10 to 200 mg/kg, po administered once daily one hour post infection and measured after 3 days; format: functional, organism-based; conditions: dose 10-200 mg/kg, time 3.0 day
Outline: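 Male BALB/c mice were infected intranasally with MHV-A59 (30 μL, TCID50 = 10−7.125/100 μL) and dosed orally once daily from 1 hpi for four days in 15% Cremophor EL/82.5% PBS/2.5% DMSO. At 3 dpi, blood from 4 euthanized mice per group was left to clot at room temperature and centrifuged. Serum ALT and AST were measured on a clinical chemistry analyzer.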

[5] = system: Murine hepatitis virus; assay: Antiviral activity against murine hepatitis virus-A59 infected in BALB/c mouse assessed as inhibition of viral titer in lungs at 200 mg/kg, po administered once daily one hour post infection and measured after 3 days by qRT-PCR analysis; format: functional, organism-based; conditions: time 3.0 day
Outline: (§2)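 SPF male BALB/c mice aged 3–4 weeks were put under isoflurane and inoculated intranasally with 30 μL MHV-A59 (TCID50 = 10−7.125/100 μL) in PBS. Oral dosing once daily in 15% Cremophor EL/82.5% PBS/2.5% DMSO started at 1 hpi and ran for four days; groups had 12 mice. At 3 dpi, 4 mice per group were killed and lung and liver M-gene copies measured by qRT-PCR.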

[6] = system: Murine hepatitis virus; assay: Antiviral activity against murine hepatitis virus-A59 infected in BALB/c mouse assessed as alleviation of thickened alveolar septa in lungs at 200 mg/kg, po administered once daily one hour post infection and measured after 3 days by H&E staining based analysis; format: functional, organism-based; conditions: time 3.0 day; outline: as §1
[7] = Drug distribution in BALB/c mouse liver assessed as hydrolyzed ibuprofen metabolite at 200 mg/kg, po administered as single dose and measured after 1 hrs by LC-MS/MS analysis; format: ADME, organism-based; conditions: in vivo
[8] = system: Murine hepatitis virus; assay: Antiviral activity against murine hepatitis virus-A59 infected in BALB/c mouse assessed as reduction in IFN-beta production in lungs at 200 mg/kg, po administered once daily one hour post infection and measured after 3 days by ELISA analysis; format: functional, organism-based; conditions: time 3.0 day
Outline: (§3)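 MHV-A59 was inoculated intranasally into male BALB/c mice (30 μL, TCID50 = 10−7.125/100 μL), with oral dosing once daily from 1 hpi for four days. At 3 dpi, 0.1 g lung or liver from 4 mice per group was homogenized in 0.9 mL water at 4 °C and centrifuged. Supernatant IFN-β was read by ELISA; TNF-α, IFN-γ, IL-1β, IL-6 and CXCL10 by multi-analyte kit, with OD 450 nm against standards.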

[9] = system: Murine hepatitis virus; assay: Antiviral activity against murine hepatitis virus-A59 infected in BALB/c mouse assessed as reduction in IFN-gamma production in lungs at 200 mg/kg, po administered once daily one hour post infection and measured after 3 days by ELISA analysis; format: functional, organism-based; conditions: time 3.0 day; outline: as §3
[10] = system: Murine hepatitis virus; assay: Antiviral activity against murine hepatitis virus-A59 infected in BALB/c mouse assessed as reduction in IFN-gamma production in liver at 10 to 100 mg/kg, po administered once daily one hour post infection and measured after 3 days by ELISA analysis; format: functional, organism-based; conditions: dose 10-100 mg/kg, time 3.0 day; outline: as §3
[11] = system: Murine hepatitis virus; assay: Antiviral activity against murine hepatitis virus-A59 infected in po dosed BALB/c mouse assessed as inhibition of viral replication in liver administered once daily one hour post infection and measured after 3 days by qRT-PCR analysis; format: functional, organism-based; conditions: dose 10-200 mg/kg, time 3.0 day; outline: as §2
[12] = Drug distribution in BALB/c mouse kidney assessed as hydrolyzed ibuprofen metabolite at 200 mg/kg, po administered as single dose and measured after 1 hrs by LC-MS/MS analysis; format: ADME, organism-based; conditions: in vivo
[13] = Drug metabolism in Sprague-Dawley rat assessed as hydrolysis-mediated GS-441524 metabolite formation at 5 mg/kg, iv administered as single dose and measured after 24 hrs by LC-MS/MS analysis; format: ADME, organism-based; conditions: in vivo
[14] = system: Canine coronavirus; assay: Antiviral activity against Canine coronavirus infected in CRFK cells assessed as reduction in viral copy pre-infected with cells for 1 hrs followed by compound addition and measured after 48 hrs by RT-qPCR analysis; format: functional, organism-based; conditions: Alphacoronavirus 1, CRFK
Outline: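 CRFK cells (CCoV, FIPV) or ST cells (TGEV) were grown in DMEM with 10% FBS at 37 °C, 5% CO2. At 80% confluence they were washed in serum-free medium and infected at MOI 0.01 for 1 h at 37 °C. Compounds were then added at 0.1–100 μmol/L, with DMSO as blank. After 48 h, cells and supernatants were analysed by qRT-PCR. Inhibition came from viral copy number, and EC50 from curve fitting.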

[15] = Drug distribution in BALB/c mouse kidney assessed as hydrolyzed GS-441524 metabolite at 200 mg/kg, po administered as single dose and measured after 1 hrs by LC-MS/MS analysis; format: ADME, organism-based; conditions: in vivo
[16] = Drug metabolism in Sprague-Dawley rat assessed as hydrolysis-mediated GS-441524 metabolite formation at 25 mg/kg, po administered as single dose and measured after 24 hrs by LC-MS/MS analysis; format: ADME, organism-based; conditions: in vivo
Outline: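 Male SD rats (n = 3), fasted 12 h, dosed intragastrically; jugular vein blood into EDTA-K2 tubes at 0.25, 0.5, 1, 2, 3, 4, 6, 8 and 24 h; plasma protein-precipitated with acetonitrile, filtered, analytes measured by LC/MS/MS; noncompartmental PK analysis; mean ± SD.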

[17] = system: Murine hepatitis virus; assay: Antiviral activity against murine hepatitis virus-A59 infected in BALB/c mouse assessed as reduction in mortality at 10 to 200 mg/kg, po administered once daily one hour post infection and measured after 23 days; format: functional, organism-based; conditions: dose 10-200 mg/kg, time 23.0 day
Outline: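 After intranasal MHV-A59 inoculation (30 μL, TCID50 = 10−7.125/100 μL), 3–4-week-old male BALB/c mice received oral drug or vehicle once daily from 1 hpi for four days, 12 per group. The remaining mice were monitored daily for body weight, clinical signs and death until 23 dpi; survival curves were plotted.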

[18] = Toxicity in BALB/c mouse infected with murine hepatitis virus-A59 assessed as effect on survival at 50 to 200 mg/kg, po administered once daily one hour post infection and measured after 23 days; conditions: in vivo, 552 h

CC(C)Cc1ccc(C(C)C(=O)OC[C@H]2O[C@@](C#N)(c3ccc4c(N)ncnn34)[C@H](O)[C@@H]2O)cc1 (stereo partly drawn)
active: Activity [2] | Activity [3] | Activity [4] | Activity [5] | Activity [6] | Activity [8] | Activity [9] | Activity [10] | Activity [11] Dose-Dependent Effect | Activity [17]
Active: Drug uptake [7] | Drug uptake [12] | Drug uptake [15]
4.4173 h: t1/2 [1]
Metabolite_Detected: Drug metabolism [13] | Drug metabolism [16]
1410 nM: EC50 [14]
Toxic: Activity [18]
